Laboratory results published in ChEMBL document CHEMBL3244248, “Substituted 3-amino-1,1-diaryl-2-propanols as potential antidepressant agents” (J Med Chem, 1979).
Blank lines part the entries; values can stand above or below the compound they belong to. Calls of active or inactive are those of the source. No cut-off for these calls is given here.

Experiments:
Mus musculus [1] = experiment: Antidepressant activity against reserpine-induced hypothermia CFLP mouse model assessed as change in esophageal temperature at 5 mg/kg, po treated before 2 to 24 hrs of reserpine challenge; type: functional, organism-based; set-up: dose 5 mg/kg
Summary of the method: (§1)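 Male CFLP mice (18–23 g), two groups of five, received oral compound or vehicle 24, 18 and 2 h before iv reserpine base (1 mg/kg). Esophageal temperature was read before reserpine and at 2, 4 and 6 h. Test-minus-control mean differences at the three times were summed and corrected for the 0 h difference, giving Δ6 (°C).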

Ileum = experiment: Anticholinergic effect in guinea pig ileum assessed as inhibition of acetylcholine-induced contraction; type: tissue-based; conditions: Cavia porcellus, read-out: pA2 (converted)
Summary of the method: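 Guinea pig ileum contracted by acetylcholine. ED50 values were generated from a dose–response fit, p = D^E/(D^E + K^E), and converted to pA2. pA2 is the negative log10 of the molar antagonist concentration that reduces the effect of two equal acetylcholine doses to that of a single dose.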

[2] = Anticholinergic effect in sc dosed CFLP mouse assessed as inhibition of pilocarpine-induced salivation; type: organism-based; conditions: in vivo
Summary of the method: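 Male CFLP mice (18–23 g), groups of eight. Vehicle or drug was given sc 20 min before urethane anaesthesia (1.8 g/kg sc), and pilocarpine (2 mg/kg sc) followed 10 min later. Salivation areas on chromatography paper were measured by planimeter every 5 min for 35 min. Percentage change from control was regressed against log dose to give an ED50 with fiducial limits.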

Mus musculus [3] = species: Mus musculus; experiment: Anticholinergic effect in CFLP mouse assessed as mydriasis; conditions: in vivo
Mus musculus [4] = experiment: Antidepressant activity against reserpine-induced hypothermia CFLP mouse model assessed as change in esophageal temperature at 10 mg/kg, po treated before 2 to 24 hrs of reserpine challenge; type: functional, organism-based; set-up: dose 10 mg/kg; summary of the method: as §1
Mus musculus [5] = experiment: Antidepressant activity against reserpine-induced hypothermia CFLP mouse model assessed as change in esophageal temperature at 30 mg/kg, po treated before 2 to 24 hrs of reserpine challenge; type: functional, organism-based; set-up: dose 30 mg/kg; summary of the method: as §1
Mus musculus [6] = experiment: Antidepressant activity against reserpine-induced hypothermia CFLP mouse model assessed as change in esophageal temperature at 100 mg/kg, po treated before 2 to 24 hrs of reserpine challenge; type: functional, organism-based; set-up: dose 100 mg/kg; summary of the method: as §1
Mus musculus [7] = experiment: Antidepressant activity against reserpine-induced hypothermia CFLP mouse model assessed as change in esophageal temperature < 5 degC at 100 mg/kg, po treated before 2 to 24 hrs of reserpine challenge; type: functional, organism-based; set-up: dose 100 mg/kg; summary of the method: as §1
Mus musculus [8] = experiment: Antidepressant activity against reserpine-induced hypothermia CFLP mouse model assessed as change in esophageal temperature at 3 mg/kg, po treated before 2 to 24 hrs of reserpine challenge; type: functional, organism-based; set-up: dose 3 mg/kg; summary of the method: as §1
Mus musculus [9] = experiment: Antidepressant activity against reserpine-induced hypothermia CFLP mouse model assessed as change in esophageal temperature at 1 mg/kg, po treated before 2 to 24 hrs of reserpine challenge; type: functional, organism-based; set-up: dose 1 mg/kg; summary of the method: as §1
Mus musculus [10] = experiment: Antidepressant activity against reserpine-induced hypothermia CFLP mouse model assessed as change in esophageal temperature at 60 mg/kg, po treated before 2 to 24 hrs of reserpine challenge; type: functional, organism-based; set-up: dose 60 mg/kg; summary of the method: as §1
Mus musculus [11] = experiment: Antidepressant activity against reserpine-induced hypothermia CFLP mouse model assessed as change in esophageal temperature at 20 mg/kg, po treated before 2 to 24 hrs of reserpine challenge; type: functional, organism-based; set-up: dose 20 mg/kg; summary of the method: as §1
Mus musculus [12] = experiment: Antidepressant activity against reserpine-induced hypothermia CFLP mouse model assessed as change in esophageal temperature at 6 mg/kg, po treated before 2 to 24 hrs of reserpine challenge; type: functional, organism-based; set-up: dose 6 mg/kg; summary of the method: as §1
Mus musculus [13] = experiment: Antidepressant activity against reserpine-induced hypothermia CFLP mouse model assessed as change in esophageal temperature at 4 mg/kg, po treated before 2 to 24 hrs of reserpine challenge; type: functional, organism-based; set-up: dose 4 mg/kg; summary of the method: as §1
Mus musculus [14] = experiment: Antidepressant activity against reserpine-induced hypothermia CFLP mouse model assessed as change in esophageal temperature < 5 degC at 30 mg/kg, po treated before 2 to 24 hrs of reserpine challenge
[15] = Inhibition of radiolabeled 5-hydroxytryptamine uptake in whole rat brain synaptosome; type: functional, tissue-based
Rattus norvegicus = experiment: Toxicity in substantia nigra lesioned rat assessed as turning behaviour up to 50 mg/kg, po; type: organism-based; set-up: dose 50 mg/kg, route oral; conditions: in vivo
Summary of the method: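 Rats with a unilateral substantia nigra lesion, dosed orally at up to 50 mg/kg, and observed for turning.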

[16] = Inhibition of radiolabeled dopamine uptake in whole rat brain synaptosome; type: functional, tissue-based
[17] = Inhibition of radiolabeled noradrenaline uptake in whole rat brain synaptosome; type: functional, tissue-based
Mus musculus [18] = experiment: Toxicity in mouse assessed as CNS stimulation up to 8 mg/kg, po; type: organism-based, Central nervous system; set-up: dose 8 mg/kg, route oral; conditions: in vivo
Brain = experiment: In vivo inhibition of hydroxytryptamine-induced depletion of rat brain noradrenaline; type: functional
Mus musculus [19] = experiment: Antidepressant activity against reserpine-induced hypothermia CFLP mouse model assessed as change in esophageal temperature at 16 mg/kg, po treated before 2 to 24 hrs of reserpine challenge; type: functional, organism-based; set-up: dose 16 mg/kg; summary of the method: as §1

- ED50 [2]: 36 mg/kg
- ED50 (Mus musculus [3]): 53 mg/kg
SMILES: Br.CN(C)CC(O)C(c1ccccc1)c1ccccc1 (stereo unspecified)
- deltaT (Mus musculus [1]): 5.3 °C
- Kb (Ileum): 6.31 µM

SMILES: COc1ccc(C(c2ccccc2)C(O)CN(C)C)cc1 (stereo unspecified)
- deltaT (Mus musculus [4]): 5.9 °C

SMILES: CN1CCN(CC(O)C(c2ccccc2)c2ccccc2)CC1 (stereo unspecified)
- deltaT (Mus musculus [5]): 6.3 °C

SMILES: OC(CN1CCOCC1)C(c1ccccc1)c1ccccc1 (stereo unspecified)
- deltaT (Mus musculus [6]): 11 °C

SMILES: CN(C)CC(O)C(c1ccc(F)cc1)c1ccc(F)cc1 (stereo unspecified)
- deltaT (Mus musculus [4]): 7.8 °C

SMILES: Cc1ccc(C(c2ccccc2)C(O)CN(C)C)cc1 (stereo unspecified)
- Activity (Mus musculus [7]): inactive

SMILES: CN(C)CC(O)C(Cc1ccccc1)c1ccccc1 (stereo unspecified)
- deltaT (Mus musculus [5]): 8.6 °C

SMILES: CN(C)CC(O)C(c1ccccc1)c1cc(Cl)cc(Cl)c1 (stereo unspecified)
- deltaT (Mus musculus [8]): 6.2 °C

SMILES: Cc1ccccc1C(c1ccccc1)C(O)CN(C)C (stereo unspecified)
- deltaT (Mus musculus [4]): 10.4 °C

- ED50 [2]: 51 mg/kg
- ED50 (Mus musculus [3]): 46 mg/kg
SMILES: Br.CN(C)C[C@@H](O)C(c1ccccc1)c1ccccc1
- Kb (Ileum): 7.94 µM

SMILES: CN(C)CC(O)C(O)(c1ccccc1)c1ccc(F)cc1 (stereo unspecified)
- deltaT (Mus musculus [4]): 7.5 °C

- ED50 [2]: > 100 mg/kg
- ED50 (Mus musculus [3]): 26 mg/kg
SMILES: CN(C)CC(O)C(c1ccccc1)c1ccc(F)cc1 (stereo unspecified)
- deltaT (Mus musculus [1]): 5.8 °C
- Kb (Ileum): 15.8 µM

SMILES: CN(C)CC(O)C(CCc1ccccc1)c1ccccc1 (stereo unspecified)
- deltaT (Mus musculus [6]): 7.4 °C

- ED50 [2]: 24 mg/kg
- ED50 (Mus musculus [3]): 29 mg/kg
SMILES: CN(C)CC(O)C(c1ccccc1)c1ccccc1Cl.Cl (stereo unspecified)
- Kb (Ileum): 6.31 µM
- deltaT (Mus musculus [9]): 6.6 °C

SMILES: CN(Cc1ccccc1)CC(O)C(c1ccccc1)c1ccc(F)cc1 (stereo unspecified)
- deltaT (Mus musculus [4]): 7.3 °C

- ED50 [2]: 43 mg/kg
- ED50 (Mus musculus [3]): 36 mg/kg
SMILES: CCN(C)CC(O)C(c1ccccc1)c1ccccc1.Cl (stereo unspecified)
- Activity (Mus musculus [1]): inactive
- Kb (Ileum): 50.1 µM
- deltaT (Mus musculus [4]): 10.2 °C

SMILES: CC(O)(CN)C(c1ccccc1)c1ccccc1 (stereo unspecified)
- Activity (Mus musculus [7]): inactive

SMILES: CN(C)CC(O)C(c1ccccc1)c1cccs1 (stereo unspecified)
- deltaT (Mus musculus [10]): 8.4 °C

SMILES: CNCC(O)C(c1ccccc1)c1ccccc1Cl (stereo unspecified)
- deltaT (Mus musculus [1]): 8.6 °C

- ED50 [2]: 3.3 mg/kg
- ED50 (Mus musculus [3]): 20 mg/kg
SMILES: CN(C)CCCN1c2ccccc2CCc2ccccc21 [IMIPRAMINE]
- Kb (Ileum): 0.00126 µM
- deltaT (Mus musculus [11]): 6.8 °C

- ED50 [2]: 40 mg/kg
- ED50 (Mus musculus [3]): 144 mg/kg
SMILES: CNCC(O)C(c1ccccc1)c1ccccc1.Cl (stereo unspecified)
- Kb (Ileum): 10 µM
- deltaT (Mus musculus [12]): 6.1 °C

- ED50 (Mus musculus [3]): 26 mg/kg
SMILES: CN(C)CC(O)C(c1ccccc1)c1cccc(C(F)(F)F)c1.Cl (stereo unspecified)
- deltaT (Mus musculus [1]): 9 °C
- Kb (Ileum): 1.58 µM

SMILES: CCN(CC)CC(O)C(c1ccccc1)c1ccccc1 (stereo unspecified)
- deltaT (Mus musculus [4]): 5 °C

SMILES: OC(CN1CCCCC1)C(c1ccccc1)c1ccccc1 (stereo unspecified)
- deltaT (Mus musculus [6]): 9.9 °C

SMILES: CC(=O)OC(CN(C)C)C(c1ccccc1)c1ccccc1 (stereo unspecified)
- deltaT (Mus musculus [1]): 10.2 °C
- Activity (Mus musculus [13]): inactive

SMILES: CN(C)CC(O)C(c1ccccc1)C1CCCCC1 (stereo in doubt; 39a)
- Activity (Mus musculus [7]): inactive

SMILES: CNCC(C)(O)C(c1ccccc1)c1ccccc1 (stereo unspecified)
- deltaT (Mus musculus [5]): 8.9 °C

SMILES: CN(CCCO)CC(O)C(c1ccccc1)c1ccccc1 (stereo unspecified)
- deltaT (Mus musculus [5]): 12.4 °C

SMILES: CN(C)CC(O)(c1ccccc1)C(c1ccccc1)c1ccccc1 (stereo unspecified)
- Activity (Mus musculus [14]): inactive

- IC50 [15]: 9.8 µM
- IC50 [16]: 8.9 µM
- IC50 [17]: 1.2 µM
- ED50 [2]: 33 mg/kg
- ED50 (Mus musculus [3]): 42 mg/kg
SMILES: CN(C)CC(O)C(c1ccccc1)c1cccc(Cl)c1.Cl (stereo unspecified)
- Activity (Rattus norvegicus): Non-toxic
- Kb (Ileum): 15.8 µM
- Activity (Mus musculus [18]): Toxic
- ED50 (Brain): 30 mg/kg
- deltaT (Mus musculus [9]): 5.3 °C

- ED50 [2]: 71 mg/kg
- ED50 (Mus musculus [3]): 40 mg/kg
SMILES: CN(C)CC(O)C(c1ccccc1)c1ccc(Cl)cc1.O=C(O)CCC(=O)O (stereo unspecified)
- Kb (Ileum): 7.94 µM
- deltaT (Mus musculus [19]): 6.3 °C

SMILES: CNCC(O)C(c1ccccc1)c1ccc(Cl)cc1 (stereo unspecified)
- deltaT (Mus musculus [4]): 8.8 °C

SMILES: CNCC(O)C(c1ccccc1)c1ccc(C)cc1 (stereo unspecified)
- Activity (Mus musculus [14]): inactive
- deltaT (Mus musculus [6]): 5.4 °C

SMILES: NCC(O)C(c1ccccc1)c1ccccc1 (stereo unspecified)
- Activity (Mus musculus [7]): inactive

SMILES: CN(C)CC(O)C(c1ccccc1)c1ccc(Cl)c(Cl)c1 (stereo unspecified)
- deltaT (Mus musculus [4]): 7.2 °C

SMILES: OC(CNCc1ccccc1)C(c1ccccc1)c1ccccc1 (stereo unspecified)
- Activity (Mus musculus [7]): inactive

- ED50 [2]: 63 mg/kg
- ED50 (Mus musculus [3]): 26 mg/kg
SMILES: Br.CN(C)C[C@H](O)C(c1ccccc1)c1ccccc1
- Kb (Ileum): 3.16 µM

- ED50 [2]: > 100 mg/kg
- ED50 (Mus musculus [3]): 49 mg/kg
SMILES: CN(C)CC(O)C(c1ccccc1)c1cccc(Br)c1.Cl (stereo unspecified)
- deltaT (Mus musculus [1]): 12.4 °C
- Kb (Ileum): 7.94 µM
- Activity (Mus musculus [8]): inactive

SMILES: CN(C)CC(O)C(c1ccccc1)C1CCCCC1 (stereo in doubt; 39b)
- Activity (Mus musculus [7]): inactive

SMILES: CN(C)CC(O)C(O)(c1ccccc1)c1ccccc1 (stereo unspecified)
- deltaT (Mus musculus [5]): 5.5 °C

SMILES: CN(C)CC(OC(=O)c1ccccc1)C(c1ccccc1)c1cccc(Cl)c1 (stereo unspecified)
- deltaT (Mus musculus [4]): 5.2 °C

SMILES: COC(c1ccccc1)(c1ccccc1)C(O)CN(C)C (stereo unspecified)
- deltaT (Mus musculus [6]): 6.9 °C

SMILES: CN(Cc1ccccc1)CC(O)C(c1ccccc1)c1ccccc1 (stereo unspecified)
- deltaT (Mus musculus [4]): 6.1 °C
